bIAP inhibitor – blocks bovine intestinal alkaline phosphatase activity. purified bovine IAP, CDP-star luminescence, 30 min. inhibition, % at 20 µM. 190,000 tested, under 10 active. AID 1019;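 active means over 50% inhibition of intestinal alkaline phosphatase at 20 µM in the single-dose screen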
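Incubation: 30 min reaction at room temperature / Material: purified bovine intestinal alkaline phosphatase (IAP) enzyme / Input: enzyme at 1/65,000,000 dilution / Dosing: 20 µM single dose / Signal: CDP-star luminescence signal / Reagent: CDP-star chemiluminescent phosphatase substrate, 30 µM final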
hIAP inh – human IAP inhibition; AID 2544; inhibition, % at 10 µM; P09923; 330,000 compounds, 0.12% hits; purified IAP, CDP-Star luminescence, 30 min;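 active means inhibition reaching a set limit with compound at 10 µM in the primary screen, cut at about 35% in these data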;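 further: plate controls were DMSO wells with enzyme for no effect and no-enzyme buffer wells for full effect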
Target sequence (P09923 whole entry, looked up): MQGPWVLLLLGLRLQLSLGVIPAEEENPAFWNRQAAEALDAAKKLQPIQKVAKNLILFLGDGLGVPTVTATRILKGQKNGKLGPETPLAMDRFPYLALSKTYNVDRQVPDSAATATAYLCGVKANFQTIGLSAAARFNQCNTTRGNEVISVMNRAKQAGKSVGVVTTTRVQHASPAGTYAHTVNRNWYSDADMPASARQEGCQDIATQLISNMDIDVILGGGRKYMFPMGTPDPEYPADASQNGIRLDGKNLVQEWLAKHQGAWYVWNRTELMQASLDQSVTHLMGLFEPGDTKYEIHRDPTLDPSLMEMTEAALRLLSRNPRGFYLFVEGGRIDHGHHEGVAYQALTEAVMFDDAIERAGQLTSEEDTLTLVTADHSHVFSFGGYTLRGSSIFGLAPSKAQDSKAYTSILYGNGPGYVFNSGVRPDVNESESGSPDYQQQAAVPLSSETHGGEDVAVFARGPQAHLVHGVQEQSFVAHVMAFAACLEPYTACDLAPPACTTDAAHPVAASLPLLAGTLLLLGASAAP
mIAP block – blocks mouse intestinal alkaline phosphatase; inhibition, % at 10 µM; 330,000 compounds, 0.2% hits; purified mouse IAP, CDP-Star luminescence, 30 min;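 active means inhibition of at least 40% at 10 µM in the primary screen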;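 further: plate controls were DMSO with enzyme for no effect and no enzyme wells for full effect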
bIAP activator – intestinal alkaline phosphatase (bovine) activation | activation factor at 20 µM | purified bovine IAP, CDP-star luminescence, 30 min; stronger effect = higher value; fold of DMSO-control signal, blank-subtracted | 200,000 compounds, 0.17% hits | AID 1016;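 active means activation factor of 2 or more at 20 µM, a signal rise over negative controls twice the positive control's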
hIAP act – human IAP activation; P09923; purified human IAP, CDP-Star luminescence, 30 min; stronger effect = higher value; 1 = vehicle-only enzyme, 0 = enzyme-free background; activation factor at 10 µM; 330,000 compounds, 0.16% hits; AID 2524;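 active means activation factor of the enzyme at least 2-fold when tested at 20 µM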
mIAP activ – mouse IAP activation; 330,000 compounds, 0.24% hits; activation factor at 10 µM; muIAP, CDP-Star luminescence, 30 min; stronger effect = higher value; 1 = vehicle-only enzyme signal, 0 = enzyme-free wells; AID 2805;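 active means activation factor of at least 2 at 20 µM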
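Assay system: mouse IAP enzyme; Reagent: CDP-Star chemiluminescent phosphatase substrate; Compound: DMSO-dissolved test compounds; Incubation: 30 min, room temperature; Technique: luminescence from enzymatic CDP-Star hydrolysis; Controls: DMSO-only wells and no-enzyme negative control.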
mIAP inh confirm – mouse IAP inhibition confirmation. shares compounds with mIAP block. purified mouse IAP, CDP-Star luminescence, 30 min. inhibition, % at 10 µM. 11,000 compounds, 4.7% hits;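 active means inhibition of at least 40% at 10 µM in either of the two replicates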;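 further: plate controls were DMSO wells with enzyme for no effect and buffer wells lacking enzyme for full effect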
Active calls of the source: *; i = inactive; . = no result given. Sampled rows, rich in hits. Any-hit rate of the full collection: about 0.72%.

SMILES	bIAP inhibitor	hIAP inh	mIAP block	bIAP activator	hIAP act	mIAP activ	mIAP inh confirm
Cc1ccc2[nH]c(=O)c(C(c3nnnn3CC3CCCO3)N3CCc4ccccc4C3)cc2c1 (stereo unspecified)	3.6	-12.2	70.2*	1	1.12	0.298	74.2*
NC(=O)c1sc2nc3c(c(-c4ccco4)c2c1N)CCC3	11.2	-7.6	42.6*	0.9	1.08	0.574	56.8*
O=C(N/N=C/c1ccco1)c1cccc(S(=O)(=O)Nc2ccccc2Cl)c1	26.8	10.5	53.5*	0.7	0.895	0.465	61.0*
CCc1ccc(CN2CCC(C(=O)Nc3cccc(-c4nnc(C)s4)c3)CC2)o1	.	-21.0	2.5	.	1.21	0.975	.
O=C(Nc1ccc(C(=O)N2CCCCC2)cc1)Nc1cccc(Cl)c1	.	-48.6	-170.9	.	1.49	2.71*	-139.3
c1coc(-c2nc(-c3ccco3)c(-c3ccco3)nc2-c2ccco2)c1	5.9	0.9	71.2*	0.9	0.991	0.288	84.2*
O=C(O)CCCN1C(=O)/C(=C/C=C/c2ccco2)SC1=S	.	-1.5	67.6*	.	1.01	0.324	68.7*
O=C(CCCN1C(=O)/C(=C/c2ccco2)SC1=S)Nc1cccc(C(=O)O)c1	.	5.7	63.8*	.	0.943	0.362	71.3*
CCCn1c(SCC(=O)Nc2ccc(F)c(Cl)c2)nc(O)cc1=O	.	-1.9	16.3	.	1.02	0.837	.
CCOC(=O)CC1CCCCN1C(=O)c1ccc2nc(CCOC)oc2c1 (stereo unspecified)	.	8.0	0.8	.	0.92	0.992	.
CCCCc1ncc(CN2CCC(n3nccc3NC(=O)c3ccccc3Cl)CC2)[nH]1	.	-10.0	-17.4	.	1.1	1.17	.
O=C(Nc1ccccc1)Nc1cc(Cl)cc(Cl)c1	12.5	-19.4	-383.6	0.9	1.19	4.84*	-240.7
CCOC(=O)N1CCN(S(=O)(=O)c2ccc3c4c(cccc24)C(=O)N3)CC1	.	-21.0	1.4	.	1.21	0.986	.
COc1ccc(NC(=O)NN2CCN(C)CC2)cc1OC	.	-13.9	-3.8	.	1.14	1.04	.
CCc1nc(CNC(=O)C2CCC(=O)N(Cc3ccccc3F)C2)no1 (stereo unspecified)	.	-4.9	0.3	.	1.05	0.997	.
CC(=O)Nc1ccc(S(=O)(=O)Nc2nc3ccccc3nc2Nc2cccc(O)c2)cc1	.	-12.3	9.2	.	1.12	0.908	.
C#CCOCCOCCOCCNc1nc(N2CCN(C(=O)CCCCCCCCCCNC(=O)[C@H]([C@@H](C)CC)n3cc(CCCCN=C(N)N)nn3)CC2)nc(N2CCN(C(=O)CCCCCCCCCCNC(=O)[C@H]([C@@H](C)CC)n3cc(CCCCN=C(N)N)nn3)CC2)n1	.	-46.8	i	.	1.47	10.3*	i
O=C1/C(=C\c2ccco2)SC(=S)N1c1ccc(O)cc1	8.1	0.8	77.8*	0.9	0.992	0.222	77.3*
C=C(C)c1cccc(C(C)(C)NC(=O)Nc2ccc(OC)cc2)c1	-0.6	20.1	-7.5	1	0.799	1.07	.
CCC/C(O)=C1\C(=O)CC(C)(C)CC1=Nc1cccc([N+](=O)[O-])c1	.	17.1	6.1	.	0.829	0.939	.
CC12CCC(=O)N1C(C(=O)NNC(=O)COc1cccc(C(F)(F)F)c1)CS2 (stereo unspecified)	.	-42.4	8.3	.	1.42	0.917	.
CCOC(=O)c1ccc(NC(=O)C2CC(O)CN2S(=O)(=O)c2ccc(C)cc2)cc1 (stereo unspecified)	.	5.4	-7.3	.	0.946	1.07	.
CC(=O)Nc1ccc(S(=O)(=O)Nc2nc3ccccc3nc2Nc2ccc(C(=O)O)c(O)c2)cc1	.	0.5	41.9*	.	0.995	0.581	50.1*
NN1C(=O)/C(=C\c2ccco2)SC1=S	.	15.0	78.2*	.	0.85	0.218	86.5*
O=C1CC(=O)N(Cc2ccco2)C(=S)N1	-8.9	21.1	70.3*	1.1	0.789	0.297	74.9*
SMILES	bIAP inhibitor	hIAP inh	mIAP block	bIAP activator	hIAP act	mIAP activ	mIAP inh confirm
Nc1nc2c(nc(SCc3ccccc3Br)n2[C@@H]2O[C@H](CO)[C@@H](O)[C@H]2O)c(=O)[nH]1	.	-3.3	3.4	.	1.03	0.966	.
C=CCn1cc(CN2CCC(C(=O)Nc3ccc(Oc4cccnc4)cc3)CC2)c(C)n1	.	3.0	9.2	.	0.97	0.908	.
Cc1cc(Cn2nc(-c3ccccc3)cc2C(=O)NCc2cccc(Br)c2)on1	.	-10.1	-299.4	.	1.1	3.99*	-229.5
CN(C)S(=O)(=O)c1ccc(NC(=O)COC(=O)C2CC3CCCC(C2)C3=O)cc1 (stereo unspecified)	-5.9	-1.6	13.8	1.1	1.02	0.862	.
CSc1cccc(NC(=O)Nc2ccc(Cl)cc2)c1	5.9	6.1	-147.5	0.9	0.939	2.48*	-106.2
C#CCOCCOCCOCCNc1nc(N2CCN(C(=O)CCCCCCCCCCNC(=O)[C@H]([C@@H](C)CC)n3cc(CCCCN=C(N)N)nn3)CC2)nc(N2CCN(C(=O)CCCCCCCCCCNC(=O)[C@H](CCCCN)n3cc(C)nn3)CC2)n1	.	-8.1	-178.4	.	1.08	2.78*	i
C#CCOCCOCCOCCNc1nc(N2CCN(C(=O)CCCCCCCCCCNC(=O)[C@H](CCCCN)n3cc(CCCC(=O)O)nn3)CC2)nc(N2CCN(C(=O)CCCCCCCCCCNC(=O)[C@H](CCCN=C(N)N)n3cc(C[C@@H](C)CC)nn3)CC2)n1	.	-2.3	-123.9	.	1.02	2.24*	-167.3
COc1cccc(C(=O)N(C)Cc2c(C)nn(C3CCS(=O)(=O)C3)c2C)c1 (stereo unspecified)	.	5.4	-4.6	.	0.946	1.05	.
Oc1ccc(/C=N/Nc2cc(N3CCOCC3)nc(N3CCOCC3)n2)cc1O	3.9	-11.3	42.1*	1	1.11	0.579	63.3*
Cc1ccoc1C(=O)Nc1cccc2ccccc12	.	-16.7	-10.2	.	1.17	1.1	.
CN(C)S(=O)(=O)c1cccc(NC(=O)c2ccc3c(c2)OCCO3)c1	.	-18.8	0.5	.	1.19	0.995	.
COc1cc(NC(=O)CCS(=O)(=O)c2ccc3c(c2)oc(=O)n3C)cc(OC)c1OC	.	8.0	-4.6	.	0.92	1.05	.
CCCc1cc(=O)[nH]c(SCC(=O)Nc2sccc2C#N)n1	.	-1.9	4.3	.	1.02	0.957	.
O=c1c(O)c(-c2ccc(O)c(O)c2)oc2cc(O)cc(O)c12	.	-8.7	82.7*	.	1.09	0.173	90.8*
Cc1ccc(N2C(=O)/C(=C/c3ccco3)SC2=S)cc1	13.1	5.2	48.9*	0.9	0.948	0.511	60.5*
COC(C[C@H](O)C[C@H](O)[C@H](C)OCc1ccccc1)OC	.	-5.8	-1.1	.	1.06	1.01	.
Cc1nn(Cc2ccc(Cl)c(Cl)c2)c(C)c1NC(=O)c1cn(-c2ccccc2)nc1-c1ccccc1	0.0	-20.5	-193.0	1	1.21	2.93*	-161.6
COc1cccc(OC)c1NC(=O)CN1CCN(C)CC1	.	1.1	-4.9	.	0.989	1.05	.
COc1ccc(NS(=O)(=O)c2cn(C)cn2)c(OC)c1	.	15.4	-1.8	.	0.846	1.02	.
Cc1cccc(NC(=O)c2ccc(OCc3c(C)noc3C)cc2)n1	.	11.6	-5.1	.	0.884	1.05	.
COC(=O)c1sc2nc(-c3ccco3)ccc2c1N	2.8	5.5	52.1*	1	0.945	0.479	53.2*
CCOc1ccc(S(=O)(=O)Nc2ccc(O)c(Sc3ncn[nH]3)c2)cc1	-2.6	-5.7	44.2*	1	1.06	0.558	62.0*
O=C1/C(=C/C=C/c2ccco2)SC(=S)N1c1ccc(O)cc1	.	-5.7	79.5*	.	1.06	0.205	77.0*
